Measurements reported in ChEMBL document CHEMBL1146549, “Five new cassane diterpenes from Myrospermum frutescens with activity against Trypanosoma cruzi” (J Nat Prod, 2003).

Key:
[1] = Ratio of IC50 for HFF to IC50 for Trypanosoma cruzi Tulahuen clone C4 trypomastigotes
Trypanosoma cruzi [2] = assay: Antitrypanosomal activity against Trypanosoma cruzi Tulahuen clone C4 trypomastigotes in HFF after 7 days by beta-galactosidase reporter gene assay; assay type: functional, organism-based; details: 168 h
In short: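 HFF seeded at 1 × 10^3/well in RPMI-1640 without phenol red plus 10% fetal calf serum, overnight. βGal-expressing trypomastigotes added at 1 × 10^3/well, overnight, then serial dilutions (final 50, 10, 2 µg/mL). DMSO ≤0.1% final; vehicle control. Read at 7 days post-infection: CPRG 100 µM, Nonidet P-40 0.1% final, 4-6 h at 37 °C, OD 570 nm. Duplicates, ≥3 experiments, SD.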

HFF = assay: Cytotoxicity against HFF after 3 days by MTT assay; assay type: cell-based; details: Homo sapiens, 72 h
In short: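 Primary human foreskin fibroblasts adhered to 96-well plates, exposed to compounds, and viability assessed by MTT reduction after 3 days at 37 °C in CO2. IC50 derived as in the intracellular assay.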

Trypanosoma cruzi [3] = assay: Antitrypanosomal activity against Trypanosoma cruzi epimastigotes after 3 days; assay type: functional, organism-based; details: 72 h
In short: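 Recombinant epimastigotes grown in LIT medium with 10% calf serum at 28 °C, seeded at 1 × 10^5/mL with test compounds. After 3 days, CPRG and Nonidet P-40 added as in the intracellular assay, OD 570 nm. Amphotericin B as positive control. IC50 derived as in the intracellular assay.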

[4] = Ratio of IC50 for HFF to IC50 for Trypanosoma cruzi epimastigotes

SMILES | Ratio IC50 [1] | IC50 (Trypanosoma cruzi [2]) [µM] | IC50 (HFF) [µM] | IC50 (Trypanosoma cruzi [3]) [µM] | Ratio IC50 [4]
C=CC1=C(C)[C@@H]2C[C@@H](O)[C@H]3[C@](C)(CO)CCC[C@]3(C)[C@H]2CC1 | 9 | 16.6 | 148 | 56 | 
C=CC1=C(C)[C@@H]2CC[C@H]3[C@@](COC(C)=O)(C(=O)O)CCC[C@]3(C)[C@H]2CC1 |  |  |  | 104 | 
C=CC1=C(C)[C@@H]2CC(=O)[C@H]3[C@](C)(CO)CCC[C@]3(C)[C@H]2CC1 |  |  |  | 36 | 
C=CC1=C(C)[C@@H]2C[C@@H](OC(C)=O)[C@H]3[C@](C)(COC(C)=O)CCC[C@]3(C)[C@H]2CC1 |  |  |  | 59 | 
C[C@@H]1[C@H](O)[C@@H](C)/C=C/C=C/C=C/C=C/C=C/C=C/C=C/[C@H](O[C@@H]2O[C@H](C)[C@@H](O)[C@H](N)[C@@H]2O)C[C@@H]2O[C@](O)(C[C@@H](O)C[C@@H](O)[C@H](O)CC[C@@H](O)C[C@@H](O)CC(=O)O[C@H]1C)C[C@H](O)[C@H]2C(=O)O [AMPHOTERICIN B] |  |  |  | 1 | 
C=CC1=C(C)[C@@H]2CC[C@H]3[C@](C)(CO)CCC[C@]3(C)[C@H]2CC1 | 9 | 17.4 | 149 | 48.6 | 
C=C[C@@]1(O)CC[C@H]2[C@@H](C[C@@H](O)[C@H]3[C@](C)(COC(C)=O)CCC[C@]23C)C1=C |  | 35.8 | 124 | 16.5 | 
CC1CS(=O)(=O)CCN1/N=C/c1ccc([N+](=O)[O-])o1 (stereo not given) [NIFURTIMOX] |  | 11 |  |  | 
C=CC1=C(C)[C@@H]2C[C@@H](O)[C@H]3[C@](C)(COC(C)=O)CCC[C@]3(C)[C@H]2CC1 |  | 25.9 | 118 | 11.5 | 10
